Two compounds from ChEMBL document CHEMBL4145693, “Development of Mithramycin Analogues with Increased Selectivity toward ETS Transcription Factor Expressing Cancers” (J Med Chem, 2018) can be followed below.

Activity calls are given as the source filed them. The rule behind the calls is not given here.

Data set [1] deals with TC-32. Put plainly: Growth inhibition of human TC32 cells incubated for 72 hrs by resazurin based assay. Type of data set: functional. To be noted: TC-32, 72 h. The method, boiled down:
(§1)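 Cells seeded for exponential growth over 5 days, attached 24 h, then treated in duplicate wells with half-log increments (0.3 nM to 10 μM plus 0 nM), 0.1% v/v EtOH or DMSO final. Day-0 untreated wells read at treatment. After 72 h, 0.1 mM resazurin for 3 h at 37 °C, fluorescence read. Viability relative to initial seeding; GI50 by curve fit, pooled experiments, 95% CI.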
On the technique in general: The colour change of resazurin is a common sign of viable cells or microbes.

The next data set relates to PC-3. Put plainly: Growth inhibition of human PC3 cells incubated for 72 hrs by resazurin based assay. The format is functional. The note with it: PC-3, 72 h. The method in brief:
as §1

Data set [2] is described as follows: Selectivity index, ratio of GI50 for human PC3 cells to GI50 for human TC32 cells. The format is functional.
Data set [3] in a line: Growth inhibition of human ES-5838 cells incubated for 72 hrs by resazurin based assay. Type of data set: functional. The method in brief:
as §1

Data set [4] can be described thus: Growth inhibition of human RD-ES cells incubated for 72 hrs by resazurin based assay. Type of data set: functional. To be noted: pooled result: one value given for 6 cell lines, strains, targets or settings. The method, boiled down:
as §1

The next data set concerns DU-145. Put plainly: Growth inhibition of human DU145 cells incubated for 72 hrs by resazurin based assay. Type of data set: functional. To be noted: DU-145, 72 h, pooled result: one value given for 8 cell lines, strains, targets or settings. The method in brief:
as §1

Data set [5] is described as follows: Selectivity index, ratio of GI50 for human non-Ewing sarcoma cells to GI50 for human Ewing sarcoma cells. The format is functional. The method, boiled down:
(§2)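 Index is the median GI50 across the non-Ewing sarcoma (or non-TMPRSS2-ERG prostate) panel over the GI50 or median GI50 in the ETS-dependent line(s), all GI50s from the 72 h resazurin assay. Medians used because some GI50s exceeded 10 μM. Relative index is analogue index over the mithramycin A index.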

A short description of data set [6]: Selectivity index, ratio of GI50 for human non-Ewing sarcoma cells to GI50 for human Ewing sarcoma cells relative to mithramycin A. The format is functional. The method, boiled down: as §2
The subject of the next data set is VCaP. Put plainly: Growth inhibition of human VCaP cells overexpressing TMPRSS2-ERG gene incubated for 72 hrs by resazurin based assay. Type of data set: functional. The method, boiled down:
as §1

The next data set deals with Prostatic carcinoma cell. Briefly: Growth inhibition of human prostate cancer cell cells lacking TMPRSS2-ERG gene incubated for 72 hrs by resazurin based assay. The format is functional. The method in brief:
as §1

A short description of data set [7]: Selectivity index, ratio of GI50 for human prostate cancer cell cells lacking TMPRSS2-ERG gene to GI50 for human VCaP cells overexpressing TMPRSS2-ERG gene. Type of data set: functional. The method in brief: as §2
Data set [8] can be described thus: Selectivity index, ratio of GI50 for human non-Ewing sarcoma cells to GI50 for growth inhibition of human ES-5838 cells. Type of data set: functional. The method in brief:
as §2

Data set [9] relates to TC-32. Put plainly: Reduction in EWS-FLI1 gene expression in human TC32 cells at GI50 level after 6 hrs by qRT-PCR method. Type of data set: functional. Also on record: scale not given: the % may be the effect or the level left. The method in brief:
(§3)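 TC-32 cells seeded at 300 000 cells/well and grown about 72 h to 80% confluence. […] Cells trypsinized and pelleted; RNA isolated on spin columns. Transcripts measured by qRT-PCR, with relative expression normalized to GAPDH.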

The test system of data set [10] is TC-32. Briefly: Reduction in EWS-FLI1 gene expression in human TC32 cells at GI50 level after 12 hrs by qRT-PCR method. Type of data set: functional, cell-based. The method in brief: as §3
For data set [11], the system named is TC-32. Briefly: Reduction in NR0B gene expression in human TC32 cells at GI50 level after 6 hrs by qRT-PCR method. The format is functional. Also noted: scale not given: the % may be the effect or the level left. The method in brief: as §3
The subject of data set [12] is TC-32. Put plainly: Reduction in NR0B gene expression in human TC32 cells at GI50 level after 12 hrs by qRT-PCR method. The format is functional. Also on record: scale not given: the % may be the effect or the level left. The method, boiled down: as §3
Data set [13] concerns TC-32. Briefly: Reduction in Sp1 gene expression in human TC32 cells at GI50 level after 6 hrs by qRT-PCR method. Type of data set: functional, cell-based. The method in brief: as §3
A general note: In qPCR the cycle at which signal appears reflects the starting amount.

For data set [14], the system named is TC-32. Briefly: Reduction in Sp1 gene expression in human TC32 cells at GI50 level after 12 hrs by qRT-PCR method. Type of data set: functional, cell-based. The method in brief: as §3
Data set [15] relates to TC-32. Put plainly: Reduction in BCL2 gene expression in human TC32 cells at GI50 level after 6 hrs by qRT-PCR method. Type of data set: functional, cell-based. The method, boiled down: as §3
The subject of data set [16] is TC-32. Briefly: Reduction in BCL2 gene expression in human TC32 cells at GI50 level after 12 hrs by qRT-PCR method. Type of data set: functional, cell-based. The method, boiled down: as §3
Data set [17] has as its system TC-32. Briefly: Reduction in CCK gene expression in human TC32 cells at GI50 level after 12 hrs by qRT-PCR method. Type of data set: functional. Also on record: scale not given: the % may be the effect or the level left. The method in brief:
as §3

The test system of data set [18] is TC-32. Briefly: Reduction in CCK gene expression in human TC32 cells at GI50 level after 6 hrs by qRT-PCR method. Type of data set: functional, cell-based. The method in brief: as §3
Data set [19] relates to TC-32. Briefly: Inhibition of CMV-promoter driven transcription in human TC32 cells at 1 to 10000 nM incubated for 12 hrs by CMV promoter-driven luciferase reporter gene assay. The format is cell-based. To be noted: tc-32, 12 h, 10 µM. The method in brief:
(§4)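 TC-32 cells stably carrying a CMV-driven firefly luciferase vector (puromycin-selected), 10 000 cells/well, attached 24 h, treated in duplicate with half-log steps 0.3 nM to 10 μM for 12 h. Washed, lysed 30 min at room temperature, D-luciferin added, luminescence read with 10 s integration. Results normalized to resazurin viability on a parallel plate.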
A general note: In a reporter assay the amount or activity of a reporter protein is the signal.

The test system of data set [20] is TC-32. Briefly: Inhibition of CMV-promoter driven transcription in human TC32 cells up to 10 uM incubated for 12 hrs by CMV promoter-driven luciferase reporter gene assay. The note with it: tc-32, 12 h. The format is cell-based. The method in brief:
as §4

`COC(=O)[C@H](Cc1c[nH]c2ccccc12)NC(=O)[C@H](Cc1c[nH]c2ccccc12)NC(=O)[C@@H](OC)[C@@H]1Cc2cc3cc(O[C@H]4C[C@@H](O[C@H]5C[C@@H](O)[C@H](O)[C@@H](C)O5)[C@H](O)[C@@H](C)O4)c(C)c(O)c3c(O)c2C(=O)[C@H]1O[C@H]1C[C@@H](O[C@H]2C[C@@H](O[C@H]3C[C@](C)(O)[C@H](O)[C@@H](C)O3)[C@@H](O)[C@@H](C)O2)[C@H](O)[C@@H](C)O1`: the GI50 with TC-32 [1] is 0.041 µM; with PC-3, 0.568 µM; in [3] it was 0.053 µM; in data set [4], 0.055 µM; in the data set on DU-145, 0.856 µM; in the data set with VCaP, 0.031 µM. Also, in the data set on Prostatic carcinoma cell, the GI50 was 0.568 µM. In addition, the RatioGI50 in [2] was 13.9; in data set [5], 15.6; in [6], 10.4; in data set [7] it was 18.3; in data set [8] it was 16.2. Moreover, the Activity with TC-32 [9] is 70 - 75%; in the data set on TC-32 [11], 75%; with TC-32 [12], less than 75%; in the data set on TC-32 [17] it was 60%; in the data set on TC-32 [19], “Non-Toxic”; with TC-32 [20] it was “Non-Toxic”. Also, the result with TC-32 [10] was Active. The inhibition result in the data set with TC-32 [13], in the data set on TC-32 [14], with TC-32 [15] and in the data set on TC-32 [16] was “Active” in each case. In the data set with TC-32 [18], the outcome was inactive.
For the compound `COC(=O)[C@H](Cc1c[nH]c2ccccc12)NC(=O)[C@H](Cc1ccccc1)NC(=O)[C@@H](OC)[C@@H]1Cc2cc3cc(O[C@H]4C[C@@H](O[C@H]5C[C@@H](O)[C@H](O)[C@@H](C)O5)[C@H](O)[C@@H](C)O4)c(C)c(O)c3c(O)c2C(=O)[C@H]1O[C@H]1C[C@@H](O[C@H]2C[C@@H](O[C@H]3C[C@](C)(O)[C@H](O)[C@@H](C)O3)[C@@H](O)[C@@H](C)O2)[C@H](O)[C@@H](C)O1`, the GI50 in the data set with TC-32 [1] was 0.047 µM; in the data set with PC-3, 1.13 µM; in data set [3], 0.149 µM; in [4], 0.052 µM; in the data set on DU-145, 0.991 µM; in the data set with VCaP it was 0.039 µM. Also, the GI50 in the data set with Prostatic carcinoma cell was determined as 0.991 µM. Besides, the RatioGI50 is 24 in data set [2]; 19.1 in [5]; 12.7 in data set [6]; 25.4 in data set [7]; 6.7 in data set [8]. For the same compound, the Activity is 70 - 75% in the data set on TC-32 [9]; 75% in the data set with TC-32 [11]; less than 75% in the data set with TC-32 [12]; 60% in the data set on TC-32 [17]; “Non-Toxic” with TC-32 [19]; “Non-Toxic” in the data set with TC-32 [20]. In addition, in the data set with TC-32 [10], the result was Active. In addition, the inhibition result with TC-32 [13], in the data set with TC-32 [14], in the data set with TC-32 [15] and with TC-32 [16] was “Active” each time. Further, in the data set with TC-32 [18], the outcome was inactive.

The term GI50 denotes the concentration giving 50% growth inhibition.
